{"source": "ChEMBL document CHEMBL4033649", "about": "“Discovery of tetrahydrocarbazoles as dual pERK and pRb inhibitors” (Eur J Med Chem, 2017)", "data": [{"experiment": "(§1) Inhibition of ERK phosphorylation in human MDA-MB-231 cells after 1 hr", "format": "cell-based", "conditions": "not given", "method_in_brief": "(§2)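 MDA-MB-231 cells (25,000/well) grown 24 h, serum-starved 6 h, then exposed to compound 1 h (screen at 10 μM, n=3; dose-response for IC50). Cells fixed in 3.7% formaldehyde, permeabilized with 0.1% Triton X, immunostained with phospho-p44/p42 MAPK (T202/Y204) antibody plus anti-rabbit IgG secondary; TMB colour read by absorbance.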", "units": {"IC50": "µM"}, "values": [{"molecule": "Cc1ccc2[nH]c3c(c2c1)CCC(NC1CCC(C)C1)C3", "note": "(stereo unspecified) [listing 1 of 2 here]", "IC50": 5.5}, {"molecule": "c1ccc2c3c([nH]c2c1)C(NC1CCCC1)CCC3", "note": "(stereo unspecified) [listing 1 of 2 here]", "IC50": 30}]}, {"experiment": "as §1", "format": "cell-based", "conditions": "Homo sapiens, MDA-MB-231, 1 h", "method_in_brief": "as §2", "units": {"IC50": "µM"}, "values": [{"molecule": "O=C(NC1CCc2c([nH]c3ccccc23)C1)c1cccc(F)c1", "note": "(stereo unspecified)", "IC50": 8.1}, {"molecule": "c1ccc(CNC2CCc3c([nH]c4ccccc34)C2)cc1", "note": "(stereo unspecified)", "IC50": 6.11}, {"molecule": "O=S(=O)(NC1CCc2c([nH]c3ccccc23)C1)c1cccnc1", "note": "(stereo unspecified)", "IC50": 69.9}, {"molecule": "c1ccc2c3c([nH]c2c1)CC(NC1CCCCC1)CC3", "note": "(stereo unspecified)", "IC50": 7}, {"molecule": "CC1CCC(NC2CCCc3c2[nH]c2ccccc32)C1", "note": "(stereo unspecified)", "IC50": 3}, {"molecule": "c1ccc2c3c([nH]c2c1)CC(NC1CCOCC1)CC3", "note": "(stereo unspecified)", "IC50": "> 100"}, {"molecule": "Cc1ccc(CNC2CCc3c(n(C)c4ccccc34)C2)cc1", "note": "(stereo unspecified)", "IC50": 4.4}, {"molecule": "CC1CCC(NC2CCCc3c2[nH]c2ccc([N+](=O)[O-])cc32)C1", "note": "(stereo unspecified)", "IC50": 5.52}, {"molecule": "Cc1ccc(CNC2CCc3c([nH]c4ccc(C)cc34)C2)cc1", "note": "(stereo unspecified)", "IC50": 4.6}, {"molecule": "Cc1ccc2[nH]c3c(c2c1)CCC(NCc1ccccc1)C3", "note": "(stereo unspecified)", "IC50": 5.5}, {"molecule": "c1ccc2c3c([nH]c2c1)C(NC1CCCCC1)CCC3", "note": "(stereo unspecified)", "IC50": 9}, {"molecule": "c1ccc2c3c([nH]c2c1)CC(NC1CCCC1)CC3", "note": "(stereo unspecified)", "IC50": 21}, {"molecule": "O=S(=O)(NC1CCc2c([nH]c3ccccc23)C1)c1ccc(F)cc1", "note": "(stereo unspecified)", "IC50": 7.5}, {"molecule": "O=S(=O)(NC1CCCc2c1[nH]c1ccccc21)c1ccc(F)cc1", "note": "(stereo unspecified)", "IC50": "> 100"}, {"molecule": "COc1cccc(C(=O)NC2CCc3c([nH]c4ccccc34)C2)c1", "note": "(stereo unspecified)", "IC50": 9}, {"molecule": "Cc1ccc(CNC2CCc3c([nH]c4ccccc34)C2)cc1", "note": "(stereo unspecified)", "IC50": 3.62}, {"molecule": "O=C(NC1CCc2c([nH]c3ccccc23)C1)c1ccccc1F", "note": "(stereo unspecified)", "IC50": 29.7}, {"molecule": "O=S(=O)(NC1CCCc2c1[nH]c1ccccc21)c1cccnc1", "note": "(stereo unspecified)", "IC50": "> 100"}, {"molecule": "N#Cc1ccc(S(=O)(=O)NC2CCc3c([nH]c4ccccc34)C2)cc1", "note": "(stereo unspecified)", "IC50": 7}, {"molecule": "CC1CCC(NC2CCc3c([nH]c4ccccc34)C2)C1", "note": "(stereo unspecified)", "IC50": "> 30"}, {"molecule": "Cc1ccc2[nH]c3c(c2c1)CCC(NC1CCC(C)C1)C3", "note": "(stereo unspecified) [listing 2 of 2 here]", "IC50": 6}, {"molecule": "c1ccc2c3c([nH]c2c1)C(NC1CCCC1)CCC3", "note": "(stereo unspecified) [listing 2 of 2 here]", "IC50": 21}, {"molecule": "N#Cc1ccc(S(=O)(=O)NC2CCCc3c2[nH]c2ccccc32)cc1", "note": "(stereo unspecified)", "IC50": "> 100"}, {"molecule": "CNC(=O)c1cc(Oc2ccc(NC(=O)Nc3ccc(Cl)c(C(F)(F)F)c3)cc2)ccn1", "note": "[SORAFENIB]", "IC50": 0.063}]}]}
